Drawing on ChEMBL document CHEMBL1629518, “Structure-based approach to nanomolar, water soluble matrix metalloproteinases inhibitors (MMPIs)” (Eur J Med Chem, 2010), this text covers Ki and solubility for ten compounds.

The target in data set [1] is Collagenase 3 (Homo sapiens, UniProt P45452). The data set can be described thus: Inhibition of MMP13 by fluorimetric assay. In a few lines:
(§1)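 Enzyme source was the catalytic domain of each MMP. Inhibition was reported as Ki values.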

The target in data set [2] is T1, Matrilysin (Homo sapiens, UniProt P09237).
T1 sequence (P09237 whole entry): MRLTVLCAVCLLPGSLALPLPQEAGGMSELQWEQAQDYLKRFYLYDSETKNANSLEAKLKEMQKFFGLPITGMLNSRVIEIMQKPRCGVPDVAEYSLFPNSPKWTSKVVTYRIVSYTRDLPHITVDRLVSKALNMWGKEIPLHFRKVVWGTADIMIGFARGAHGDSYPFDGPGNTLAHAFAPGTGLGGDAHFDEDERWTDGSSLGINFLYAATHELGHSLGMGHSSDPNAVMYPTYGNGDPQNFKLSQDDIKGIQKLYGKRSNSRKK
The data set can be described thus: Inhibition of MMP7 by fluorimetric assay. Summed up:
as §1

In data set [3] the target is Neutrophil collagenase (Homo sapiens, UniProt P22894). The data set can be described thus: Inhibition of MMP8 by fluorimetric assay. Summed up:
as §1

Data set [4] addresses T2, Interstitial collagenase (Homo sapiens, UniProt P03956).
T2 sequence (P03956 whole entry): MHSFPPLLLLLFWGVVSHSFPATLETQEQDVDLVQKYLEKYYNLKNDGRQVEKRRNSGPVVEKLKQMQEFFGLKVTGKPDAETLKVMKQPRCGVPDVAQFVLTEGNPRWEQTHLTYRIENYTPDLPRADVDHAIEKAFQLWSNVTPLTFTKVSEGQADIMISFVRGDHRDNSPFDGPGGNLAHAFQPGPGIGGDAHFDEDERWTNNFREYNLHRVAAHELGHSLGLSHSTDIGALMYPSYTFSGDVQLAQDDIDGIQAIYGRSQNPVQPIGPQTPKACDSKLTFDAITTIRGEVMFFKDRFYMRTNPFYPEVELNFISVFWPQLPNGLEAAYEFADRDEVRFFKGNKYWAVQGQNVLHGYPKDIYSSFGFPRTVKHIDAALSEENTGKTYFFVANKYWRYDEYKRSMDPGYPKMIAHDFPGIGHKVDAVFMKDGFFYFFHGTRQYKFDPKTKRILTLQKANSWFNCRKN
The experiment in a line: Inhibition of MMP1 by fluorimetric assay. In a few lines:
as §1

Data set [5] in a line: Solubility of the compound in water. The class given is physicochemical.
Data set [6] deals with Macrophage metalloelastase (Homo sapiens, UniProt P39900). The data set can be described thus: Inhibition of MMP12 by fluorimetric assay. Summed up: as §1
Chain of Macrophage metalloelastase (P39900 whole entry): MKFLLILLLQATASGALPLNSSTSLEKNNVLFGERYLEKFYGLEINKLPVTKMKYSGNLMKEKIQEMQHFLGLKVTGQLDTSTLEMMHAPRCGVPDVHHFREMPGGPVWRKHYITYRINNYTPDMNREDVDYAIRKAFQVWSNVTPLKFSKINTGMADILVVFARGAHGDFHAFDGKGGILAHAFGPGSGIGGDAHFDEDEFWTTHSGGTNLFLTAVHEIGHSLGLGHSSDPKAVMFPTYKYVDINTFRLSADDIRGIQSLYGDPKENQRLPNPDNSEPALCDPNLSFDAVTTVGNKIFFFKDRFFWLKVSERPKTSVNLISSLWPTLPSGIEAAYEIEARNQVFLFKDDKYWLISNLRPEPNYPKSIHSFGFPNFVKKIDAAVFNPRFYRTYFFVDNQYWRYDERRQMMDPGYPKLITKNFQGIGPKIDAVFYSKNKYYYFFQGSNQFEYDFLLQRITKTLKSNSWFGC

In brackets after ≈: the same amount, converted by molar mass.

Chain of Neutrophil collagenase (P22894 whole entry): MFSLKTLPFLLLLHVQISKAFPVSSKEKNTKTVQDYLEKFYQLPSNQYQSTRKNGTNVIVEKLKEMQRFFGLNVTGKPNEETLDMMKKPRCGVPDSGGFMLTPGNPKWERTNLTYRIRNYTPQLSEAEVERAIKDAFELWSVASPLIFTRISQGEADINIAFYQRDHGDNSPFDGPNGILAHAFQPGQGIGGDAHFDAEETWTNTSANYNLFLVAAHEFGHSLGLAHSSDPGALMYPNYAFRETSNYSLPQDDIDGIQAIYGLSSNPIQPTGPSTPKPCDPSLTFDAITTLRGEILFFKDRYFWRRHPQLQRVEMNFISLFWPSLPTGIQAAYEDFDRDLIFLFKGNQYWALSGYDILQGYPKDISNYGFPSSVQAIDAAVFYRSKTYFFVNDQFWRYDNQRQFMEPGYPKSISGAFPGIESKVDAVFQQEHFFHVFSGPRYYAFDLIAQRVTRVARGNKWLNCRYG

For the compound `COc1ccc(S(=O)(=O)N(CCO[C@@H]2O[C@H](CO)[C@@H](O)[C@H](O)[C@H]2O)CC(=O)NO)cc1`, the Ki (in general, a dissociation constant, usually derived from enzyme kinetics or from competition with a known ligand) was found to be 1.7 nM in data set [1], 2000 nM in data set [2], 9.1 nM in data set [3] and 286 nM in data set [4]. The solubility (in general, the dissolved amount per volume that the medium holds) in data set [5] was 20 mg/mL (≈ 42.9 mM).
In the case of `O=C(CN(CCO)S(=O)(=O)c1ccc(-c2ccccc2)cc1)NO`, the Ki in data set [1] turned out to be 2.7 nM; in data set [2] it was 1600 nM; in data set [3], 4.6 nM; in data set [4], 67 nM. In data set [5], this compound had a solubility of 20 mg/mL (≈ 57.1 mM).
For `COc1ccc(S(=O)(=O)N(CCO)CC(=O)NO)cc1`, the Ki came to 7.6 nM in data set [6]; 1 nM in data set [1]; 1500 nM in data set [2]; 13 nM in data set [3]; 128 nM in data set [4]. Besides, in data set [5], the solubility worked out at 20 mg/mL (≈ 65.7 mM).
Take `COc1ccc(S(=O)(=O)N(CC(=O)NO)C[C@H](O)CO)cc1`: the Ki in data set [6] is 8 nM; in data set [1], 3.6 nM; in data set [2], 9000 nM; in data set [3] it was 24 nM; in data set [4] it was 160 nM. In addition, in data set [5], the solubility amounted to 20 mg/mL (≈ 59.8 mM).
Consider `COc1ccc(S(=O)(=O)N(C[C@H](O)CO)[C@H](CO)C(=O)NO)cc1`, for which the Ki turned out to be 7 nM in data set [6]; 1.7 nM in data set [1]; 344 nM in data set [2]; 8 nM in data set [3]; 32 nM in data set [4]. The compound further returned a solubility in data set [5] of 20 mg/mL (≈ 54.9 mM).
`COc1ccc(S(=O)(=O)N[C@H](CO)C(=O)NO)cc1`: the Ki was determined as 6 nM in data set [6]; 2.2 nM in data set [1]; 823 nM in data set [2]; 9 nM in data set [3]; 143 nM in data set [4]. This compound also gave a solubility in data set [5] of 20 mg/mL (≈ 68.9 mM).
For the compound `COc1ccc(S(=O)(=O)N[C@@H](C(=O)NO)[C@@H](C)O)cc1`, the inhibitory constant (Ki) worked out at 11 nM in data set [6]; 2.9 nM in data set [1]; 984 nM in data set [2]; 10 nM in data set [3]; 287 nM in data set [4]. In data set [5], the solubility came to 20 mg/mL (≈ 65.7 mM).
Turning to `O=C(CN(CCO)S(=O)(=O)c1ccc(F)cc1)NO`, the Ki was determined as 40 nM in data set [6]; 46 nM in data set [1]; 3000 nM in data set [2]; 173 nM in data set [3]; 151 nM in data set [4]. This compound also came in with a solubility in data set [5] of 20 mg/mL (≈ 68.4 mM).
As for `O=C(CN(C[C@H](O)CO)S(=O)(=O)c1ccc(-c2ccccc2)cc1)NO`, the inhibitory constant (Ki) in data set [6] came to 60 nM; in data set [1], 18 nM; in data set [2] it was 4000 nM; in data set [3], 48 nM; in data set [4] it was 742 nM. Also, the solubility in data set [5] was under 1 mg/mL.
Take `COc1ccc(S(=O)(=O)N(CC(=O)NO)CC(C)C)cc1`: the Ki in data set [6] stood at 4.3 nM; in data set [1], 3.1 nM; in data set [2], 13000 nM; in data set [3] it was 9 nM. In data set [5], this compound gave a solubility of 20 mg/mL (≈ 63.2 mM).
